In ChEMBL document CHEMBL1152221, “Synthesis and activity of substituted carbamates as potentiators of the alpha4beta2 nicotinic acetylcholine receptor” (Bioorg Med Chem Lett, 2008):
Active and inactive are the calls of the source. The calls are words filed in the database; no cut-off is given here.

How the values were obtained:
[1] = biological target: T1, Neuronal acetylcholine receptor; alpha4/beta2 (Homo sapiens) (UniProt P17787+P43681); assay: Activity at human alpha4beta2 nAChR assessed as potentiation of nicotine-induced response by fluorescent Ca2+ flux assay
[2] = biological target: T1, Neuronal acetylcholine receptor; alpha4/beta2 (Homo sapiens); assay: Activity at human alpha4beta2 nAChR assessed as potentiation of nicotine-induced response by fluorescent Ca2+ flux assay relative to nicotine
[3] = Metabolic stability in rat liver microsomes; type: ADME, Microsome; conditions: read-out: Stability
[4] = Clearance in Sprague-Dawley rat; type: ADME, organism-based; conditions: in vivo
[5] = Metabolic stability in human liver microsomes; type: ADME, Microsome; conditions: read-out: Stability
[6] = Ratio of drug level in brain to plasma in Sprague-Dawley rat; type: ADME, organism-based; conditions: brain and plasma
LLC-PK1 = assay: Efflux ratio of permeability from […] in human MDR1 transfected pig LLC-PK1 cells at 5 uM after 2 hrs; type: ADME, cell-based, Sus scrofa; conditions: llc-pk1, 2 h
Summary of the method: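 MDR1-LLC-PK1 cells were seeded at 200,000 cells/well on membrane filters. Transport was run manually on day 5 after plating, in both A-to-B and B-to-A directions, in the presence of 0.1% bovine serum albumin.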

[7] = biological target: Neuronal acetylcholine receptor; alpha3/beta4 (Homo sapiens) (UniProt P30926+P32297); assay: Activity at human alpha3beta4 nAChR expressed in Xenopus oocytes assessed as potentiation of acetylcholine-induced response by patch-clamp electrophysiology; type: cell-based; conditions: Oocyte
[8] = biological target: Neuronal acetylcholine receptor; alpha3/beta2 (Homo sapiens) (UniProt P17787+P32297); assay: Activity at human alpha3beta2 nAChR expressed in Xenopus oocytes assessed as potentiation of acetylcholine-induced response by patch-clamp electrophysiology; type: cell-based; conditions: Oocyte
[9] = biological target: Neuronal acetylcholine receptor; alpha4/beta2 (Rattus norvegicus) (UniProt P09483+P12390); assay: Displacement of [3H]cystisine from alpha4beta2 nAChR in rat cerebral cortical membrane at >=30 uM; type: cell membranes

| Compound | EC12 [1] [µM] | Efficacy [2] [%] | other results |
| --- | --- | --- | --- |
| CC(C)c1cc(C(C)C)n(C[C@H](OC(=O)Nc2ccc(C(F)(F)F)cc2)C(C)C)n1 | 0.4 | 106 |  |
| CC(C)c1cc(C(C)C)n(C[C@@H](C)OC(=O)Nc2ccc(F)cc2F)n1 | 0.7 | 15 |  |
| CC(C)c1cc(C(C)C)n(C[C@@H](OC(=O)Nc2ccc(F)cc2F)C(C)C)n1 | > 50 | 9 |  |
| CCc1cc(C(F)(F)F)nn1C[C@H](OC(=O)Nc1ccc(F)cc1F)C(C)C | 0.21 | 50 |  |
| Cc1ccc(NC(=O)O[C@@H](Cn2nc(C(C)C)cc2C(C)C)C(C)C)cc1 | 0.13 | 59 |  |
| CCCOc1ccc(NC(=O)O[C@@H](Cn2nc(C(C)C)cc2C(C)C)C(C)C)cc1 | 0.33 | 107 |  |
| Cc1cccc(NC(=O)O[C@@H](Cn2nc(C(C)C)cc2C(C)C)C(C)C)c1 | 0.9 | 25 |  |
| CC(C)c1cc(C(C)C)n(CC(OC(=O)Nc2ccc(F)cc2F)C(C)(C)C)n1 (racemic) | 3.7 | 11 |  |
| CC(C)c1cc(C(C)C)n(C[C@H](OC(=O)NC2CCCCC2)C(C)C)n1 | 2.7 | 13 |  |
| CC(C)c1cc(C(C)C)n(C[C@H](OC(=O)Nc2ccncc2)C(C)C)n1 | > 100 | 7 |  |
| Cc1ccccc1NC(=O)O[C@@H](Cn1nc(C(C)C)cc1C(C)C)C(C)C | > 100 | 9 |  |
| CC(C)c1cc(C(C)C)n(CC(OC(=O)Nc2ccsc2)C(C)C)n1 (racemic) | 0.7 | 12 |  |
| CC(C)c1cc(C(C)C)n(CC(OC(=O)Nc2ccccc2)C(C)C)n1 (racemic) | 0.38 | 18 |  |
| CC(C)c1cc(C(C)C)n(C[C@@H](NC(=O)Nc2ccc(F)cc2F)C(C)C)n1 | > 10 | 19 |  |
| CC[C@H](Cn1nc(C)cc1C)OC(=O)Nc1ccc(F)cc1F | 1.18 | 15 |  |
| CC(C)c1cc(C(C)C)n(C[C@H](OC(=O)Nc2ccc(Cl)cc2)C(C)C)n1 | 0.33 | 91 |  |
| CC[C@H](Cn1nc(C(F)(F)F)cc1C1CCNCC1)OC(=O)Nc1ccc(F)cc1F | > 100 | -3 |  |
| CC(C)c1cc(C(C)C)n(C[C@H](OC(=O)Nc2ccc(F)cc2F)C(C)C)n1 | 0.25 | 76 | microsomal CLint [3]: > 399 µL/min/mg; clearance [4]: 81.7 mL/min/kg; microsomal CLint [5]: 644 µL/min/mg; Kp [6]: 1; Ratio (LLC-PK1): 1.1; EC12 [7]: > 100 µM; EC12 [8]: > 100 µM |

| Compound | EC12 [1] [µM] | Efficacy [2] [%] | other results |
| --- | --- | --- | --- |
| CC[C@H](Cn1nc(C(F)(F)F)cc1C1CC1)OC(=O)Nc1ccc(F)cc1F | 0.7 | 54 |  |
| CC(C)c1cc(C(C)C)n([C@H](C)[C@@H](C)OC(=O)Nc2ccc(F)cc2F)n1 (racemic) | 1.3 | 12 |  |
| CC(C)[C@H](Cn1nc(C(F)(F)F)cc1C(F)(F)F)OC(=O)Nc1ccc(F)cc1F | 3.9 | 16 |  |
| CC(C)c1cc(C(C)C)n(C[C@H](NC(=O)Nc2ccc(F)cc2F)C(C)C)n1 | 0.31 | 25 | clearance [4]: 50 mL/min/kg; Kp [6]: 1; Ratio (LLC-PK1): 1.1; EC12 [7]: > 100 µM; EC12 [8]: > 100 µM |
| CC[C@H](Cn1nc(C(F)(F)F)cc1C1CCCO1)OC(=O)Nc1ccc(F)cc1F (some centres not stated) | > 100 | 3 |  |
| CC(C)[C@H](Cn1nc(C(F)(F)F)cc1-c1ccccc1)OC(=O)Nc1ccc(F)cc1F | 2.4 | 10 |  |
| CC(C)[C@H](Cn1nccc1C(F)(F)F)OC(=O)Nc1ccc(F)cc1F | 2.1 | 30 |  |
| CC(C)c1cc(C(C)C)n(C[C@H](OC(=O)Nc2ccc(Oc3ccccc3)cc2)C(C)C)n1 | 0.34 | 89 |  |
| COc1ccc(NC(=O)O[C@@H](Cn2nc(C(C)C)cc2C(C)C)C(C)C)cc1 | 0.14 | 77 |  |
| CC(C)c1cc(C(C)C)n([C@@H]2CCC[C@H]2OC(=O)Nc2ccc(F)cc2F)n1 | 0.25 | 73 |  |
| CC(C)[C@H](Cn1cccn1)OC(=O)Nc1ccc(F)cc1F | > 50 | 6 |  |
| CC(C)c1cc(C(C)C)n([C@@H](C)[C@@H](C)OC(=O)Nc2ccc(F)cc2F)n1 (racemic) | > 100 | 10 |  |
| CCOc1ccc(NC(=O)O[C@@H](Cn2nc(C(C)C)cc2C(C)C)C(C)C)cc1 | 0.11 | 100 | clearance [4]: 30 mL/min/kg; Activity [9]: inactive |
| CC[C@H](Cn1ccc(C(F)(F)F)n1)OC(=O)Nc1ccc(F)cc1F | 0.89 | 15 |  |
| CC[C@H](Cn1nc(C(F)(F)F)cc1C1CCCC1)OC(=O)Nc1ccc(F)cc1F | 0.57 | 95 | clearance [4]: 70.5 mL/min/kg |
| CC[C@H](Cn1nc(C(F)(F)F)cc1C1CCCCC1)OC(=O)Nc1ccc(F)cc1F | 0.38 | 88 |  |
| CC[C@H](Cn1nc(C(C)C)cc1C(C)C)OC(=O)Nc1ccc(F)cc1F | 0.38 | 83 |  |
| CC[C@H](Cn1nc(C(F)(F)F)cc1C1=CCCC1)OC(=O)Nc1ccc(F)cc1F | 0.46 | 20 |  |
